Laboratory results reported in ChEMBL document CHEMBL1141213, “Lysosomotropism of basic cathepsin K inhibitors contributes to increased cellular potencies against off-target cathepsins and reduced functional selectivity” (J Med Chem, 2005).

Columns and labels:
Cathepsin K [1] = target: Cathepsin K (Homo sapiens, UniProt P43235); assay: Inhibitory activity against humanized rabbit cathepsin K; set-up: species or system Oryctolagus cuniculus
Cathepsin B [2] = target: T1, Cathepsin B (Homo sapiens, UniProt P07858); assay: Inhibitory activity against human cathepsin B
Cathepsin B [3] = target: T1, Cathepsin B; assay: Inhibitory activity against human cathepsin B expressed in HepG2 cells; type: cell-based
Procathepsin L [4] = target: T2, Procathepsin L (Homo sapiens, UniProt P07711); assay: Inhibitory activity against human cathepsin L
T2 sequence (P07711 whole entry): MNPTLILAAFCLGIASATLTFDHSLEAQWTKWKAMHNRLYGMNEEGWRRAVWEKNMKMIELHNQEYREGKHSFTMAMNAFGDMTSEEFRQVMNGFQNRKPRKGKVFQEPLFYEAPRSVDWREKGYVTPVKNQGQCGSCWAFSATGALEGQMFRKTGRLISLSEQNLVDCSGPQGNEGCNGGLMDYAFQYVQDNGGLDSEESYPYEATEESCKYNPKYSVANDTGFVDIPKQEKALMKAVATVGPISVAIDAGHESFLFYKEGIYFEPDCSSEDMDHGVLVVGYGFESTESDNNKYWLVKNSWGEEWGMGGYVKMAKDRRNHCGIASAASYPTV

Procathepsin L [5] = target: T2, Procathepsin L; assay: Inhibitory activity against human cathepsin L expressed in HepG2 cells; type: cell-based
Cathepsin S [6] = target: T3, Cathepsin S (Homo sapiens, UniProt P25774); assay: Inhibitory activity against human cathepsin S
T3 sequence (P25774 whole entry): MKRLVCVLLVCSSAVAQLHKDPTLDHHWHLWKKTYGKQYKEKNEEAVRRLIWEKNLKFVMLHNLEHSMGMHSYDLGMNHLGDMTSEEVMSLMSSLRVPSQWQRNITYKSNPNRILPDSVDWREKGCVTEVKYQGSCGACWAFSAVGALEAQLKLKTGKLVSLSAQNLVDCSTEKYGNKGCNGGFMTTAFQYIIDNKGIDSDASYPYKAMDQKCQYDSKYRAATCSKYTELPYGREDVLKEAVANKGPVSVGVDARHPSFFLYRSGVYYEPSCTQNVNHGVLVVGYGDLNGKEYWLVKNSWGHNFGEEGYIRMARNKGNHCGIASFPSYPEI

Cathepsin S [7] = target: T3, Cathepsin S; assay: Inhibitory activity against human cathepsin S expressed in ramos cells; type: cell-based
Cathepsin K [8] = target: T4, Cathepsin K (Oryctolagus cuniculus, UniProt P43236); assay: Inhibitory activity against rabbit cathepsin K
T4 sequence (P43236 whole entry): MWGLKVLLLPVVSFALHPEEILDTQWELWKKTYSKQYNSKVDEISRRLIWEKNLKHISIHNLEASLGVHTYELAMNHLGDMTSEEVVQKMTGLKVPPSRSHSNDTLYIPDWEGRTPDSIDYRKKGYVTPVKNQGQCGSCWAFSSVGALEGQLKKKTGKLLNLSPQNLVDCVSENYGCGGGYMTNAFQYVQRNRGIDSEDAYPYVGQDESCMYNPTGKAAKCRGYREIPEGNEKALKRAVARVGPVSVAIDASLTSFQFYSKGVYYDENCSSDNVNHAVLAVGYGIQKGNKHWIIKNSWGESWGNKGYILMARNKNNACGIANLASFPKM

Osteoclast = assay: Effect of compound on degradation of collagen in osteoclast bone resorption assay; type: functional, cell-based; details: Oryctolagus cuniculus
Cathepsin S [9] = target: T5, Cathepsin S (Mus musculus, UniProt O70370); assay: Inhibitory activity against mouse cathepsin S
T5 sequence (O70370 whole entry): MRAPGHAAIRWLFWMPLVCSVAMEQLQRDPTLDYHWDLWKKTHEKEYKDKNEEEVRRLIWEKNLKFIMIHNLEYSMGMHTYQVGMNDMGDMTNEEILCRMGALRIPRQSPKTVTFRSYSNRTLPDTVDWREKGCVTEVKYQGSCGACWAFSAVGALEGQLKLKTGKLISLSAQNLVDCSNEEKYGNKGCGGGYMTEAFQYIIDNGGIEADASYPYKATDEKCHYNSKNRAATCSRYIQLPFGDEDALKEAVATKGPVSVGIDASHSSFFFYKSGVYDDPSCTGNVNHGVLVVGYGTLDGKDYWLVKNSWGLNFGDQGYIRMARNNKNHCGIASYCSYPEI

Cathepsin S [10] = target: T5, Cathepsin S; assay: Inhibitory activity against mouse cathepsin S in mouse splenocytes; type: cell-based
Outline: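 Splenocytes from 8–10-week C57Bl/6 mouse spleens, red cells lysed in NH4Cl buffer, suspended at 2.5×10^7 cells/mL in RPMI/HEPES pH 7. Preincubated with compound 60 min at 37 °C, then iodinated probe BIL-DMK (1 nM) added for 20 min.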

A20 = assay: Effect of compound on antigen presentation in mouse A20 cells transfected with PC-specific mIgM by IL-2 secretion; type: functional, cell-based
Outline: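 A20 cells transfected with PC-specific mIgM (1×10^5) preincubated with compound 60 min at 37 °C in RPMI 1640 with 10% FBS, glutamine and β-mercaptoethanol. DO.11.10 T cells (1×10^5) and PC-OVA antigen (30 μg/mL) added, then incubated overnight. IL-2 secreted into medium measured by ELISA. IC50 taken against DMSO as the no-inhibition control; at least duplicate experiments.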

[11] = Partition co-efficient, logP of the compound; type: physicochemical; details: octanol/water
[12] = Dissociation constant, pKa of the compound; type: physicochemical
[13] = Volume of distribution in rat administered with 5 mg/kg, iv; type: ADME, organism-based; set-up: dose 5 mg/kg, route intravenous; details: in vivo, read-out: Vdss
Rattus norvegicus [14] = assay: Plasma concentration in rat at 5 mg/kg, iv; type: ADME, organism-based; set-up: dose 5 mg/kg, route intravenous; details: in vivo
Outline: (§1)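 Rats dosed 10 mg/kg po or 5 mg/kg iv; tissues and plasma taken 2 h after dosing. Tissue weighed, homogenized in 2 volumes water, then 3 volumes acetonitrile with internal standard, homogenized again and centrifuged. Supernatant quantified by LC-MS/MS against a standard curve from spiked rat plasma.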

Rattus norvegicus [15] = assay: Volume of distribution in rat administered with 10 mg/kg, po; type: ADME, organism-based; set-up: dose 10 mg/kg, route oral; details: in vivo
Rattus norvegicus [16] = assay: Plasma concentration in rat at 10 mg/kg, po; type: ADME, organism-based; set-up: dose 10 mg/kg, route oral; details: in vivo; outline: as §1

Row | SMILES | IC50 (Cathepsin K [1]) [nM] | IC50 (Cathepsin B [2]) [nM] | IC50 (Cathepsin B [3]) [nM] | IC50 (Procathepsin L [4]) [nM] | IC50 (Procathepsin L [5]) [nM] | IC50 (Cathepsin S [6]) [nM] | IC50 (Cathepsin S [7]) [nM] | IC50 (Cathepsin K [8]) [nM] | IC50 (Osteoclast) [nM] | IC50 (Cathepsin S [9]) [nM] | IC50 (Cathepsin S [10]) [nM] | IC50 (A20) [nM] | logP [11] | pKa [12] | Vd [13] [L/kg] | concentration (Rattus norvegicus [14]) [nM] | Vdss (Rattus norvegicus [15]) [L/kg] | concentration (Rattus norvegicus [16]) [nM]
1 | CC(C)C[C@@H](C(=O)NCC#N)c1cccc(-c2ccc(N3CCNCC3)cc2)c1 | 7.8 | 86000 | 4400 | 2600 | 320 | 20000 | 1340 | 33 | 149 | 34100 | 740 | 8600 | 3.46 | 8.77 |  |  |  | 
2 | CN1CCN(c2nc(-c3ccc(C(=O)NC4(C(=O)NCC(F)(F)F)CCCCC4)cc3)cs2)CC1 |  |  |  |  |  |  |  |  |  | 33000 | > 10000 | > 100000 | 2.9 | 6.84 |  |  |  | 
3 | N#CCNC(=O)C1(NC(=O)c2ccc(-c3csc(N4CCOCC4)n3)cc2)CCCCC1 | 2.3 | 4200 | 2900 | 24000 | > 10000 | 27000 | > 10000 | 9.5 | 41 | 8500 | 6700 | > 100000 |  |  |  |  |  | 
4 | N#CCNC(=O)C1(NC(=O)c2ccc(N3CCOCC3)cc2)CCCCC1 | 19 | 15400 | 4400 | 32000 | > 10000 | 52000 | 4800 | 72 | 580 | 4500 | 8500 | > 100000 | 0.98 |  | 1.9 | 170 |  | 
5 | N#CCNC(=O)[C@H](CC1CCCCC1)NC(=O)c1ccccc1 | 1030 | 19000 | 940 | 55 | 230 | 5.3 | 10 |  |  | 13 | 40 | 1220 |  |  |  |  |  | 
6 | CN1CCN(c2nc(-c3ccc(C(=O)NC4(C(=O)NCC#N)CCCCC4)cc3)cs2)CC1 | 0.25 | 1100 | 17 | 6300 | 340 | 47000 | 790 | 0.5 |  | 5400 | 318 | 6200 | 2.3 | 7.01 |  |  | 11 | 2400
7 | CCCN1CCN(c2ccc(C(=O)NC3(C(=O)NCC#N)CCCCC3)cc2)CC1 [BALICATIB] |  | 4800 | 61 | 503 | 48 | 65000 | 2900 |  |  | 6350 | 480 | 6180 | 1.81 | 7.76 |  |  | 4.7 | 
